Results from ChEMBL document CHEMBL4033782, “Structural Modification of Natural Product Tanshinone I Leading to Discovery of Novel Nitrogen-Enriched Derivatives with Enhanced Anticancer Profile and Improved Drug-like Properties” (J Med Chem, 2018).
Converted amounts (≈) assume the structure as drawn.

Key:
[1] = system: KB; experiment: Antiproliferative activity against human KB cells after 72 hrs by sulforhodamine B assay; format: functional, cell-based
Outline: (§1)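 Cells grown in ATCC-specified medium with 10% heat-inactivated FBS, penicillin/streptomycin and 10 mM Hepes, at 37 °C under 5% CO2. Seeded, cultured overnight, then exposed to gradient concentrations for 72 h. Growth read by SRB staining; inhibition % = [1−(A450 treated/A450 control)]×100. IC50 obtained by the Logit method from independent experiments.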

[2] = Antiproliferative activity against human KB/VCR cells after 72 hrs by sulforhodamine B assay; format: functional, cell-based; outline: as §1
[3] = Aqueous solubility of the compound in pH 7.5 Tris buffer after 24 hrs by HPLC method; format: physicochemical
[4] = Half life in human liver microsomes at 0.1 uM up to 60 mins by LC-MS/MS analysis; format: ADME, microsome
Outline: (§2)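 Compound at 0.1 μM final (0.01% DMSO, 0.005% BSA) incubated at 37 °C with human, rat or mouse liver microsomes (0.33 mg/mL protein) in 0.1 M Tris/HCl pH 7.4, with 5 mM MgCl2 and 1 mM NADPH. Samples taken at 0, 7, 17, 30 and 60 min, quenched by methanol precipitation, centrifuged, and parent measured by LC-MS/MS. T1/2 and Clint derived.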

[5] = Half life in rat liver microsomes at 0.1 uM up to 60 mins by LC-MS/MS analysis; format: ADME, microsome; outline: as §2
[6] = Half life in mouse liver microsomes at 0.1 uM up to 60 mins by LC-MS/MS analysis; format: ADME, microsome; details: liver microsomes; outline: as §2
[7] = system: Liver; experiment: Intrinsic clearance in human liver microsomes assessed as per mg protein up to 60 mins by LC-MS/MS analysis; format: ADME, microsome; details: 1 h; outline: as §2
[8] = system: Liver; experiment: Intrinsic clearance in mouse liver microsomes assessed per mg protein up to 60 mins by LC-MS/MS analysis; format: ADME, microsome; details: 1 h; outline: as §2
[9] = Half life in Sprague-Dawley rat at 3.0 mg/kg, po; format: ADME, organism-based; details: in vivo
Outline: (§3)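 Male SD rats dosed i.v. at 1.0 mg/kg or orally at 3.0 mg/kg. Vehicle is DMSO, Tween 80 and normal saline. Plasma concentration–time data give CL, Vss, T1/2, Cmax, Tmax, MRT, AUC and oral bioavailability F.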

[10] = Half life in Sprague-Dawley rat at 1.0 mg/kg, iv; format: ADME, organism-based; details: in vivo; outline: as §3
[11] = Tmax in Sprague-Dawley rat at 3.0 mg/kg, po; format: ADME, organism-based; details: in vivo
Outline: (§4)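 Male SD rats dosed orally at 3.0 mg/kg in DMSO/Tween 80/normal saline; plasma profile gives T1/2, Cmax, Tmax, AUC, MRT; F from comparison with 1.0 mg/kg i.v. dosing.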

[12] = Cmax in Sprague-Dawley rat at 3.0 mg/kg, po; format: ADME, organism-based; parameters: dose 3 mg/kg, route oral; details: in vivo; outline: as §3
[13] = AUC in Sprague-Dawley rat at 3.0 mg/kg, po; format: ADME, organism-based; details: in vivo; outline: as §3
[14] = AUC in Sprague-Dawley rat at 1.0 mg/kg, iv; format: ADME, organism-based; details: in vivo; outline: as §3
[15] = Clearance in Sprague-Dawley rat at 1.0 mg/kg, iv; format: ADME, organism-based; details: in vivo; outline: as §3
[16] = MRT (infinity) in Sprague-Dawley rat at 3.0 mg/kg, po; format: ADME, organism-based; details: in vivo; outline: as §4
[17] = MRT (infinity) in Sprague-Dawley rat at 1.0 mg/kg, iv; format: ADME, organism-based; details: in vivo
Outline: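 Male SD rats given 1.0 mg/kg i.v. in DMSO/Tween 80/normal saline vehicle; plasma concentration–time profile used for clearance, Vss, MRT.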

[18] = Oral bioavailability in Sprague-Dawley rat at 3.0 mg/kg; format: ADME, organism-based; details: in vivo; outline: as §4
[19] = system: HUVEC; experiment: Antiproliferative activity against human HUVEC cells after 72 hrs by sulforhodamine B assay; format: cell-based; outline: as §1
[20] = system: A549; experiment: Antiproliferative activity against human A549 cells after 72 hrs by sulforhodamine B assay; format: functional, cell-based; details: A549, 72 h; outline: as §1
[21] = system: HCT-116; experiment: Antiproliferative activity against human HCT116 cells after 72 hrs by sulforhodamine B assay; format: functional, cell-based; details: HCT-116, 72 h; outline: as §1
[22] = system: MGC-803; experiment: Antiproliferative activity against human MGC803 cells after 72 hrs by sulforhodamine B assay; format: functional, cell-based; details: MGC-803, 72 h; outline: as §1
[23] = Antiproliferative activity against human HepG cells after 72 hrs by sulforhodamine B assay; format: functional, cell-based; outline: as §1
[24] = system: BEL-7404 tumor cell line; experiment: Antiproliferative activity against human Bel7404 cells after 72 hrs by sulforhodamine B assay; format: functional, cell-based; details: BEL-7404, 72 h; outline: as §1
[25] = system: BT-474; experiment: Antiproliferative activity against human BT474 cells after 72 hrs by sulforhodamine B assay; format: functional, cell-based; details: BT-474, 72 h; outline: as §1
[26] = system: NCI-H460; experiment: Antiproliferative activity against human H460 cells after 72 hrs by sulforhodamine B assay; format: functional, cell-based; details: NCI-H460, 72 h; outline: as §1
[27] = system: HCT-116; experiment: Induction of apoptosis in human HCT116 cells assessed as late apoptotic cells at 0.5 uM after 48 hrs by Annexin V-FITC/propidium iodide staining-based FACS analysis (reference value: 5.74%); format: functional
[28] = system: HCT-116; experiment: Induction of apoptosis in human HCT116 cells assessed as early apoptotic cells at 1 uM after 48 hrs by Annexin V-FITC/propidium iodide staining-based FACS analysis (reference value: 2.35%); format: functional
[29] = system: HCT-116; experiment: Induction of apoptosis in human HCT116 cells assessed as late apoptotic cells at 1 uM after 48 hrs by Annexin V-FITC/propidium iodide staining-based FACS analysis (reference value: 5.74%); format: functional
[30] = system: HCT-116; experiment: Induction of apoptosis in human HCT116 cells assessed as late apoptotic cells at 2 uM after 48 hrs by Annexin V-FITC/propidium iodide staining-based FACS analysis (reference value: 5.74%); format: functional
[31] = system: HCT-116; experiment: Induction of apoptosis in human HCT116 cells pretreated with Z-VAD-FMK pan-caspase inhibitor for 1 hr assessed as late apoptotic cells at 0.5 uM after 48 hrs by Annexin V-FITC/propidium iodide staining-based FACS analysis (reference value: 3.15%); format: functional; parameters: scale not given: the % may be the effect or the level left
[32] = system: HCT-116; experiment: Induction of apoptosis in human HCT116 cells pretreated with Z-VAD-FMK pan-caspase inhibitor for 1 hr assessed as early apoptotic cells at 1 uM after 48 hrs by Annexin V-FITC/propidium iodide staining-based FACS analysis (reference value: 1.34%); format: functional; parameters: scale not given: the % may be the effect or the level left
[33] = system: HCT-116; experiment: Induction of apoptosis in human HCT116 cells pretreated with Z-VAD-FMK pan-caspase inhibitor for 1 hr assessed as early apoptotic cells at 2 uM after 48 hrs by Annexin V-FITC/propidium iodide staining-based FACS analysis (reference value: 1.34%); format: functional; parameters: scale not given: the % may be the effect or the level left
[34] = system: HCT-116; experiment: Induction of apoptosis in human HCT116 cells pretreated with Z-VAD-FMK pan-caspase inhibitor for 1 hr assessed as late apoptotic cells at 2 uM after 48 hrs by Annexin V-FITC/propidium iodide staining-based FACS analysis (reference value: 3.15%); format: functional; parameters: scale not given: the % may be the effect or the level left
[35] = system: Mus musculus; experiment: Toxicity in BALB/C nude mouse xenografted with human HCT116 cells assessed as body weight loss at 30 mg/kg, ip once daily for 14 days starting on day 14 post tumor implantation measured every 4 days during compound dosing; format: organism-based; details: in vivo
Outline: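 Male BALB/c nude mice (18–20 g) with subcutaneous HCT116 implants in right axilla; treatment from day 14 once tumors exceeded 100 mm3, randomized (6/treated, 10/control group); 10 mg/kg i.v. or 30 mg/kg i.p. daily for 14 days in 1% DMSO/saline; 5-FU 15 mg/kg as reference; body weight tracked, mean ± SD of 6 mice.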

IC50 [1]: 120 nM
solubility at 24 h [3]: 15.7 mg/mL (≈ 40.1 mM)
half-life at 0.1 µM [4]: 1.49 h
half-life at 0.1 µM [5]: 1.26 h
half-life at 0.1 µM [6]: 0.909 h
intrinsic clearance [7]: 23.5 mL/min/g
intrinsic clearance [8]: 38.5 mL/min/g
half-life [9]: 2.58 h
half-life [10]: 1.51 h
Tmax [11]: 0.25 h
Cmax [12]: 33.7 ng/mL
AUC [13]: 81.4 ng·h/mL
AUC [14]: 114 ng·h/mL
clearance [15]: 176 mL/min/kg
MRT inf [16]: 3.72 h
MRT inf [17]: 0.835 h
bioavailability [18]: 21%
IC50 [20]: 190 nM
IC50 [21]: 140 nM
IC50 [22]: 260 nM
IC50 [24]: 360 nM
IC50 [25]: 770 nM
IC50 [26]: 170 nM
Compound: CCN(CC)CCCn1c2c(c3ccccc3c1=O)C(=O)C(=O)c1cc(C)oc1-2
IC50 [2]: 330 nM
IC50 [19]: 2520 nM
IC50 [23]: 1310 nM
Activity [27]: 4.19%
Activity [28]: 8.61%
Activity [29]: 9.09%
Activity [30]: 32.63%
Activity [31]: 4.09%
Activity [32]: 2.99%
Activity [33]: 11.88%
Activity [34]: 22.49%
Activity [35]: Non-Toxic
